Here are results for twelve compounds from ChEMBL document CHEMBL4052817 (J Med Chem, 2017).

Some results are limits rather than exact numbers.

Data set [1] concerns the target Indoleamine 2,3-dioxygenase 1 (Homo sapiens, UniProt P14902). Put plainly: Inhibition of human recombinant IDO-1 using L-Trp as substrate after 15 mins by PDMAB-based assay.
Data set [2] is described as follows: Oral bioavailability in mouse at 5 mg/kg. It is filed as ADME, organism-based. The note with it: in vivo.
A short description of data set [3]: Intrinsic clearance in mouse microsomes. It counts as ADME, Microsome.
For the next data set, the target named is Cytochrome P450 2C19 (Homo sapiens, UniProt P33261). Put plainly: Inhibition of CYP2C19 (unknown origin). It is filed as ADME.
In another data set the target is Cytochrome P450 2D6 (Homo sapiens, UniProt P10635). Description: Inhibition of CYP2D6 (unknown origin). It counts as ADME.
Data set [4] in a line: Oral bioavailability in mouse at 30 mg/kg. It counts as ADME, organism-based. The note with it: in vivo.
Data set [5] is described as follows: Fraction unbound in mouse plasma. It is filed as ADME, cell-free. A digest of the protocol: (§1)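 Racemate incubated with plasma from preclinical species and humans. The unbound fraction of the (R)-enantiomer was determined.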
Data set [6] is described as follows: Fraction unbound in human plasma. It counts as ADME, cell-free. The gist of the method: as §1
Data set [7] in a line: Intrinsic clearance in human microsomes. It counts as ADME, Microsome.
Data set [8] is described as follows: Efflux ratio of apparent permeability across human Caco2 cells. It counts as ADME, cell-based. The note with it: Caco-2. For orientation: Caco-2 cells form a polarised layer with tight junctions and transporters.
The nature of data set [9]: Clearance in mouse. It counts as ADME, organism-based. The note with it: in vivo.
Another data set deals with Cytochrome P450 2C9 (Homo sapiens, UniProt P11712). Description: Inhibition of CYP2C9 (unknown origin). It counts as ADME.
For a further data set, the target named is T1, Cytochrome P450 1A2 (Homo sapiens, UniProt P05177).
T1 sequence (P05177 whole entry): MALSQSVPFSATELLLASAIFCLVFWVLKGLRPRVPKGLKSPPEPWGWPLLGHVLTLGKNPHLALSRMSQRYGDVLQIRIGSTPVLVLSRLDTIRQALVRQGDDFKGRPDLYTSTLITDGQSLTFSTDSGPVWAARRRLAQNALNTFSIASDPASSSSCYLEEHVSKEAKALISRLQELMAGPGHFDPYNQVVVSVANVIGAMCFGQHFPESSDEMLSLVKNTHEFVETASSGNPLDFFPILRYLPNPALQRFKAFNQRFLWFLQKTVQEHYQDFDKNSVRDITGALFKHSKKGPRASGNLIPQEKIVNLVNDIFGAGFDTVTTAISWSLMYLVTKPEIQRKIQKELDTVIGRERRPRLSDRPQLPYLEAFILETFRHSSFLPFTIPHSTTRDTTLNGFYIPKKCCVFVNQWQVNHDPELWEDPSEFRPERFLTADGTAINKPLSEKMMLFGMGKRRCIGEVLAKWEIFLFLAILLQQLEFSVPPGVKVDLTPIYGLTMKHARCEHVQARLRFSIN
Description: Inhibition of CYP1A2 (unknown origin). It is filed as ADME.

The nature of data set [10]: Volume of distribution at steady state in mouse. It is filed as ADME, organism-based. The note with it: in vivo, read-out: Vdss. A digest of the protocol:
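Single 1 mg/kg IV dose of the racemate to male CD-1 mice (n=3). The plasma active enantiomer was quantified by chiral LC-MS/MS, and Vss was taken from the plasma concentration–time profile.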

Data set [11] is described as follows: Half life in mouse. The note with it: in vivo. It is filed as ADME, organism-based.
Data set [12] can be described thus: Apparent permeability across human Caco2 cells. The note with it: Caco-2. It is filed as ADME, cell-based.
A further data set addresses Cytochrome P450 3A4 (Homo sapiens, UniProt P08684). Put plainly: Inhibition of CYP3A4 (unknown origin). It counts as ADME.
Data set [13] has as its system Cynomolgus monkey. Put plainly: Drug metabolism in cynomolgus monkey assessed as (S)-3-(5-fluoro-1H-indol-3-yl)pyrrolidine-2,5-dione formation at 10 mg/kg, po. It counts as ADME, organism-based, Macaca fascicularis. The note with it: in vivo. A digest of the protocol: (§2)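 (R)-enantiomer or racemate dosed orally at 10 mg/kg to monkeys. Total plasma concentrations of each enantiomer were followed over time.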

A further data set has as its system Canis familiaris. Description: AUC (infinity) in dog assessed as (S)-3-(5-fluoro-1H-indol-3-yl)pyrrolidine-2,5-dione at 1 mg/kg, iv. It is filed as ADME, organism-based, Canis lupus familiaris. Set-up: dose 1 mg/kg, route intravenous, time infinity. The note with it: in vivo. The gist of the method:
(§3)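 Pure active (R)-enantiomer given IV at 1 mg/kg to rat, dog and monkey. Exposure (AUCinf) of the (R)- and (S)-enantiomers measured; their AUC ratio reported as an index of in vivo interconversion.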

Data set [14] can be described thus: Metabolic stability in mouse plasma assessed as parent compound remaining after 48 hrs. It counts as ADME, cell-free. The note with it: read-out: Stability. A digest of the protocol: (§4)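 Active enantiomer incubated 48 h in mouse, dog or rat plasma, or in dog plasma that had been acidified; remaining enantiomer and formed antipode measured by chiral LC/MS-MS.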

The nature of data set [15]: Inhibition of dog IDO-1 using tryptophan as substrate after 22 mins by LC-MS/MS method.
A short description of data set [16]: AUC (infinity) in cynomolgus monkey at 1 mg/kg, iv. It is filed as ADME, organism-based, Macaca fascicularis. The arrangement: dose 1 mg/kg, route intravenous, time infinity. The note with it: in vivo.
The next data set relates to Rattus norvegicus. Description: AUC (infinity) in rat assessed as (S)-3-(5-fluoro-1H-indol-3-yl)pyrrolidine-2,5-dione at 1 mg/kg, iv. It is filed as ADME, organism-based. Set-up: dose 1 mg/kg, time infinity, route intravenous. The note with it: in vivo. The gist of the method:
as §3

The nature of data set [17]: Metabolic stability in rat plasma assessed as parent compound remaining after 48 hrs. It counts as ADME, cell-free. The note with it: read-out: Stability. A digest of the protocol:
as §4

The target in data set [18] is Indoleamine 2,3-dioxygenase 1 (Mus musculus, UniProt P28776). Description: Inhibition of mouse IDO-1 using tryptophan as substrate after 22 mins by LC-MS/MS method.
A short description of data set [19]: Fraction unbound in human plasma after 48 hrs. It counts as ADME, cell-free.
Data set [20] in a line: AUC (infinity) in dog at 1 mg/kg, iv. The note with it: in vivo. The arrangement: dose 1 mg/kg, route intravenous, time infinity. It is filed as ADME, organism-based, Canis lupus familiaris.
Data set [21] can be described thus: Metabolic stability in dog acidified plasma assessed as parent compound remaining after 48 hrs. It is filed as ADME, cell-free, Canis lupus familiaris. The note with it: read-out: Stability. A digest of the protocol:
as §4

Data set [22] can be described thus: AUC (infinity) in rat at 1 mg/kg, iv. It is filed as ADME, organism-based. The note with it: in vivo. Set-up: dose 1 mg/kg, time infinity, route intravenous.
Data set [23] can be described thus: Drug metabolism in human hepatocytes in absence of CYP inhibitor ABT. It counts as ADME, cell-based, Hepatocyte. The note with it: read-out: Drug metabolism.
The nature of data set [24]: Metabolic stability in dog plasma assessed as parent compound remaining after 48 hrs. It is filed as ADME, cell-free, Canis lupus familiaris. The note with it: read-out: Stability. A digest of the protocol:
as §4

A short description of data set [25]: Chemical stability in phosphate buffer saline at pH 7.4 assessed as parent compound remaining after 48 hrs. The note with it: phosphate buffered saline, read-out: Stability. It is filed as physicochemical. A digest of the protocol:
(§5)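 (R)-enantiomer incubated for 48 h in phosphate-buffered saline (pH 7.4) or in mouse, rat, dog or acidified dog plasma. The (R)-enantiomer remaining and (S)-enantiomer formed were quantified (%) by chiral LC/MS-MS.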

Data set [26] relates to Cynomolgus monkey. Put plainly: AUC (infinity) in cynomolgus monkey assessed as (S)-3-(5-fluoro-1H-indol-3-yl)pyrrolidine-2,5-dione at 1 mg/kg, iv. The note with it: in vivo. It counts as ADME, organism-based, Macaca fascicularis. Set-up: dose 1 mg/kg, route intravenous, time infinity. A digest of the protocol:
as §3

Data set [27] is described as follows: Drug metabolism in human hepatocytes in presence of CYP inhibitor ABT. It is filed as ADME, cell-based, Hepatocyte. The note with it: with ABT (CYP inhibitor), read-out: Drug metabolism.
Data set [28] relates to Plasma. Description: Drug level in mouse plasma treated with (R)-3-(5-fluoro-1H-indol-3-yl)pyrrolidine-2,5-dione after 48 hrs. It counts as ADME, cell-free. A digest of the protocol: as §5
For data set [29], the system named is Cynomolgus monkey. Put plainly: Drug level in cynomolgus monkey treated with (R)-3-(5-fluoro-1H-indol-3-yl)pyrrolidine-2,5-dione at 10 mg/kg, po. The note with it: in vivo. It is filed as ADME, organism-based, Macaca fascicularis. A digest of the protocol:
as §2

The subject of data set [30] is Plasma. Put plainly: Drug level in dog plasma treated with (R)-3-(5-fluoro-1H-indol-3-yl)pyrrolidine-2,5-dione after 48 hrs. It counts as ADME, cell-free, Canis lupus familiaris. A digest of the protocol: as §5
Data set [31] deals with Plasma. Put plainly: Drug level in rat plasma treated with (R)-3-(5-fluoro-1H-indol-3-yl)pyrrolidine-2,5-dione after 48 hrs. It is filed as ADME, cell-free. The gist of the method: as §5
Data set [32] in a line: Drug level in phosphate buffer saline at pH 7.4 treated with (R)-3-(5-fluoro-1H-indol-3-yl)pyrrolidine-2,5-dione after 48 hrs. A digest of the protocol:
as §5

Data set [33] relates to Plasma. Description: Drug level in dog acidified plasma treated with (R)-3-(5-fluoro-1H-indol-3-yl)pyrrolidine-2,5-dione after 48 hrs. It is filed as ADME, cell-free, Canis lupus familiaris. A digest of the protocol: as §5

As a reminder, the IC50 is the concentration that gives 50% inhibition. By bioavailability is commonly meant the share of a dose that reaches the circulation, judged against a reference dose that is usually intravenous. Broadly, the fraction unbound is free concentration divided by total concentration. Broadly, the efflux ratio is a quotient of directional permeabilities that is used to spot active efflux. As a reminder, the half-life is the time in which the quantity being followed falls by half. A word on the Papp: it is the rate of passage across a membrane or cell layer, normalised by area and donor concentration. A word on the AUC: it is concentration integrated over time. A word on the AUC(0-inf): it is total exposure, with the tail of the curve extrapolated.

Sequence of Indoleamine 2,3-dioxygenase 1 (Homo sapiens, UniProt P14902) (P14902 whole entry): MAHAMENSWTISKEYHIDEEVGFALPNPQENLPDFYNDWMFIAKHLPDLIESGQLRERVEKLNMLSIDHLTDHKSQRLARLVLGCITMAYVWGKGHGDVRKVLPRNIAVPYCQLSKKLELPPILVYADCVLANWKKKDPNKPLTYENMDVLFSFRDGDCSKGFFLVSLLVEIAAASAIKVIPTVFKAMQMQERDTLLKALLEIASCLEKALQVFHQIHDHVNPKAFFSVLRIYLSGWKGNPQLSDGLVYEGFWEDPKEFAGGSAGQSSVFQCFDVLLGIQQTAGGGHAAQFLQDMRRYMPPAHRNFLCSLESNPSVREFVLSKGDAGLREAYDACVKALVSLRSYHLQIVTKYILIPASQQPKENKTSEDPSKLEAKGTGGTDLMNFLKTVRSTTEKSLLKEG
Sequence of Indoleamine 2,3-dioxygenase 1 (Mus musculus, UniProt P28776) (P28776 whole entry): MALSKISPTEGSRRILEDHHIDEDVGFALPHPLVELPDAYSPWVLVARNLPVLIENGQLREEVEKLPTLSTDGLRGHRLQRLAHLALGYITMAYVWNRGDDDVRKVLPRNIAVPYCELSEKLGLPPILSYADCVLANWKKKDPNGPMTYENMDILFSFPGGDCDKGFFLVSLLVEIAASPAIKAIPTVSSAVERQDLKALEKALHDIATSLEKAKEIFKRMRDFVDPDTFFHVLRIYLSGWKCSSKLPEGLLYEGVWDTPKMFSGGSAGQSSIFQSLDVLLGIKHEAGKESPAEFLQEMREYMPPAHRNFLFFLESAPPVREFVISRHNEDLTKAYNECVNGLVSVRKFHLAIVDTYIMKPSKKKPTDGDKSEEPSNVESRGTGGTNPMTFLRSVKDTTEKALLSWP
Sequence of Cytochrome P450 2D6 (P10635 whole entry): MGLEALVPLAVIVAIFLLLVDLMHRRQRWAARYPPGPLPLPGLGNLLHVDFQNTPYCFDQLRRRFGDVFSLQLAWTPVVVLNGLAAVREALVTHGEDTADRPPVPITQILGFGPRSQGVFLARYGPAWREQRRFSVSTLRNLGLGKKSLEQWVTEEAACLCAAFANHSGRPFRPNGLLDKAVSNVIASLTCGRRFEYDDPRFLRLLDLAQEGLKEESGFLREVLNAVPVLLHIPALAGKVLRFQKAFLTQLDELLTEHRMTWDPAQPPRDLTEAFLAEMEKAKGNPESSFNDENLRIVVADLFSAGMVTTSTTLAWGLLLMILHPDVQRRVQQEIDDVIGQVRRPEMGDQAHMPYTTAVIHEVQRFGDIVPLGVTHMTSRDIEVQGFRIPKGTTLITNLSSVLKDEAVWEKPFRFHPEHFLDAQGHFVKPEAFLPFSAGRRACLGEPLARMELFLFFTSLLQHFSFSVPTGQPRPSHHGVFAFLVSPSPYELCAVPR
Sequence of Cytochrome P450 3A4 (P08684 whole entry): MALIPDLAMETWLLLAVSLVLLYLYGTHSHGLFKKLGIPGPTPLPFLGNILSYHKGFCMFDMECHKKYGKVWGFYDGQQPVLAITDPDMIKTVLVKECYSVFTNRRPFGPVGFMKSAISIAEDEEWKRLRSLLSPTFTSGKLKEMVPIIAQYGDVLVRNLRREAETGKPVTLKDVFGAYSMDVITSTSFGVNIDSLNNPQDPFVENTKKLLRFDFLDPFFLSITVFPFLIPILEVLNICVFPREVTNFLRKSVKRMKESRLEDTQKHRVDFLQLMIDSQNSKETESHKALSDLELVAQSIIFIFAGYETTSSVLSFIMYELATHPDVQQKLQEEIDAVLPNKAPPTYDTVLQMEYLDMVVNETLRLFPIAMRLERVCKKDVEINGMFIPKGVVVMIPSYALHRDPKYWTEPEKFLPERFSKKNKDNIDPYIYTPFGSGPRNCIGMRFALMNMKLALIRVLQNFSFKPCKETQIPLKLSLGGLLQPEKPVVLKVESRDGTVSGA
Sequence of Cytochrome P450 2C9 (P11712 whole entry): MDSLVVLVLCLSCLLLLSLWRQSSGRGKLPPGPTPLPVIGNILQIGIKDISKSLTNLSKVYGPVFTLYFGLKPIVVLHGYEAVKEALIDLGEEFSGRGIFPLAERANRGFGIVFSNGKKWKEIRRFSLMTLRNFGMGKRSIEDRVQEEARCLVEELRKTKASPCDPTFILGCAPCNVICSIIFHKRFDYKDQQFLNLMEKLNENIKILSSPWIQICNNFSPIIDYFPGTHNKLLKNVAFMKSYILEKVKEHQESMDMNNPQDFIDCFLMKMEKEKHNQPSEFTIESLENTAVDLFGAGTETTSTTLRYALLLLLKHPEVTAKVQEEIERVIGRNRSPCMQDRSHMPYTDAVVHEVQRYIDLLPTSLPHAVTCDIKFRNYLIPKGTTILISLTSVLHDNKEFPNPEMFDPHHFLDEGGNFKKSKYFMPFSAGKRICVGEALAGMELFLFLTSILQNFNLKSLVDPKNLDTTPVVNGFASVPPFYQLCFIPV
Sequence of Cytochrome P450 2C19 (P33261 whole entry): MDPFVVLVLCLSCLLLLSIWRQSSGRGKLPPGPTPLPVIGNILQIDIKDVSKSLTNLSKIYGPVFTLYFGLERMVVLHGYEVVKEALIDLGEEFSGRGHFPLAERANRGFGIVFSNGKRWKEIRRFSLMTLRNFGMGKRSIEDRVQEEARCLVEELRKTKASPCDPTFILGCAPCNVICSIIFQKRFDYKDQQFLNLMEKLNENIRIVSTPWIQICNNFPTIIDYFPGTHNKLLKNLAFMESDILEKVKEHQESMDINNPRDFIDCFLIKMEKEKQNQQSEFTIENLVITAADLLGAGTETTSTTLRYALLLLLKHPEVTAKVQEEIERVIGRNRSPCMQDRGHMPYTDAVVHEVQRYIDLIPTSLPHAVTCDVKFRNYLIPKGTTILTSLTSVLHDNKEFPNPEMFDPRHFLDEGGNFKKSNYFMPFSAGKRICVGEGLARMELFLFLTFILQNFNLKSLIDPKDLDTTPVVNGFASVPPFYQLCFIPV

Consider `O=C1CC(c2c[nH]c3ccc(C(F)(F)F)cc23)C(=O)N1` (centres undefined), for which the IC50 in data set [1] was found to be 9.7 µM.
Still for that read-out and setting: next, `O=C1C[C@H](c2c[nH]c3cc(Cl)c(F)cc23)C(=O)N1`: 0.58 µM; `O=C1CC(c2c[nH]c3ccc(Cl)cc23)C(=O)N1` (centres undefined): 0.83 µM; `O=C1C[C@@H](c2c[nH]c3cc(Cl)c(F)cc23)C(=O)N1`: above 50 µM.
With `O=C1CC(c2cccc3ccc(Cl)cc23)C(=O)N1` (centres undefined), the IC50 in data set [1] is above 50 µM.
Consider `COc1ccc2c(C3CC(=O)NC3=O)c[nH]c2c1` (centres undefined), for which the IC50 in [1] is above 50 µM.
As to `O=C1CC(c2cccc3cc(Cl)ccc23)C(=O)N1` (centres undefined), the half-maximal inhibitory concentration (IC50) in data set [1] is above 50 µM.
On to `O=C1C[C@H](c2c[nH]c3ccccc23)C(=O)N1`, for which the bioavailability in data set [2] was determined as 63%; in [4] it was 65%. The clearance is below 10 µL/min/mg in data set [3], below 10 µL/min/mg in data set [7] and 15.6 mL/min/kg in data set [9]. Moreover, the 50% inhibitory concentration (IC50) against Cytochrome P450 2C19, on Cytochrome P450 2D6, against Cytochrome P450 2C9, on Cytochrome P450 1A2 and at Cytochrome P450 3A4 was above 10 µM throughout. Besides, the results for the fraction unbound in [5] and in [6] were 0.55 and 0.43, respectively. In [8], the efflux ratio is 0.77. In addition, in data set [10], the Vd was found to be 1.2 L/kg. Moreover, the half-life in data set [11] was 58.2 min. Besides, in data set [12], the Papp amounted to 28 ×10⁻⁶ cm/s.
As for `O=C1C[C@H](c2c[nH]c3ccc(F)cc23)C(=O)N1`, the Drug metabolism result in the data set with Cynomolgus monkey [13] is “Metabolite_Detected”. The results for the exposure (AUC) in the data set with Canis familiaris, in the data set on Rattus norvegicus and with Cynomolgus monkey [26] were 124 ng·h/mL, 153 ng·h/mL and 3516 ng·h/mL, respectively. Further, the remaining at 48 h in [14] is 35%; in data set [17] it was 27%; in data set [21], 93.5%; in [24] it was 30%; in [25], 89%. For the same compound, the concentration for half-maximal inhibition (IC50) amounted to 0.2 µM in data set [15] and 7.3 µM in data set [18]. For the same compound, the total exposure AUC(0-inf) was 6810 ng·h/mL in [16], 696 ng·h/mL in data set [20] and 2270 ng·h/mL in data set [22]. This compound also displayed a free fraction (fraction unbound) at 48 h in data set [19] of 0.449. In addition, the values for the metabolised in data set [23] and in data set [27] were 61% and 39%, respectively.
On to `N#Cc1ccc2[nH]cc(C3CC(=O)NC3=O)c2c1` (centres undefined), for which the IC50 in [1] amounted to 1.2 µM.
Still for that read-out and setting: next, `O=C1C[C@@H](c2c[nH]c3ccccc23)C(=O)N1`: 83 µM.
With `O=C1C[C@@H](c2c[nH]c3ccc(F)cc23)C(=O)N1`, the Drug metabolism result with Plasma [28] is given as “Metabolite_Detected”; in the data set with Cynomolgus monkey [29], “Metabolite_Detected”; with Plasma [30], “Metabolite_Detected”; in the data set on Plasma [31] it was “Metabolite_Detected”; in [32] it was “Metabolite detected”; with Plasma [33], “Metabolite_Detected”. This compound gave a fraction unbound at 48 h in data set [19] of 0.286.
